# CSN inh: inhibitors of CSN-mediated cullin deneddylation, primary screen, biochemical, fluorescence polarization, uHTS; COP9 signalosome complex subunit 5 (Homo sapiens), Q92905; Purified CSN, SCF-Nedd8-OG deneddylation; inhibition, % at 12.5 µM; 360,000 compounds, 0.38% hits;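 active = pattern-corrected inhibition above about 35%, with an unprinted fluorescence ratio check between 0.5 and 1.5, limit read from the data, passing the limit was not always enough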;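 note: 0% = enzyme with substrate and 100% = substrate without enzyme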
#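 Test system: purified human Csn5 enzyme expressed in HEK293T cells. Amount: 0.24 nM enzyme. Reagent: SCFSkp2-Nedd8OG substrate at 10 nM final. Schedule: 90 min incubation of compound, enzyme and substrate at room temperature. Detection: fluorescence polarization. Read-out: % inhibition of substrate cleavage by Csn5.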
# LMPTP block: LMPTP phosphatase inhibitors, primary screen, biochemical, fluorescence intensity, uHTS. Low molecular weight phosphotyrosine protein phosphatase (Homo sapiens), P24666. recombinant LMPTP-A, OMFP fluorogenic substrate. inhibition, % at 20 µM. 360,000 compounds, 0.22% hits;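 active = compounds that cut the enzyme signal by at least half of the control window in the single-dose screen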;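 note: plate controls were DMSO wells with enzyme plus substrate for no effect and substrate without enzyme for full effect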
#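 Assay system: LMPTP-A enzyme. Input: 0.625 nM LMPTP-A final. Probe or stimulus: 400 µM OMFP. Compound dosing: single 20 µM dose. Schedule: 50 min dark incubation at room temperature. Detection: fluorescence intensity of OMFP turnover product. Read-out: percent inhibition versus substrate-only and uninhibited controls. Benchmarks: no-enzyme low control, uninhibited high control.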
# SUMO1-SIM PPI: modulators of SUMO1 protein-protein interactions, primary screen, biochemical, uHTS; SUMO1 binding to a labelled peptide, TR-FRET, 1 h; inhibition, % at 20 µM; 360,000 compounds, 0.33% hits; AID 602429, 2012; in the data active = inhibition above about 37%
# Scp1 inh: Scp-1 phosphatase inhibitors, primary screen, biochemical, colorimetric, uHTS; inhibition, % at 20 µM; Carboxy-terminal domain RNA polymerase II polypeptide A small phosphatase 1 (Homo …; Recombinant Scp1, phosphopeptide, malachite green phosphate absorbance; 340,000 compounds, 0.88% hits; AID 493091, 2011;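 active = inhibition above about 50% at 20 µM, limit read from the data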;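 note: plate controls were DMSO wells with enzyme for no effect and wells lacking enzyme for full effect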
#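 Test system: SCP-1 phosphatase catalytic domain, residues 76-261; measured by: colorimetric phosphate reagent with accelerator and stabiliser, absorbance at 630 nm; timing: enzyme reaction 45 min at room temperature, colour 5 min, stabilisation 30 min; also added: Phosphorylated 17-residue peptide substrate; compound dosing: one concentration, 20 µM, with 1.0% DMSO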
# DNMT1 inh: human DNMT1 methyltransferase inhibitors, primary screen, biochemical, molecular beacon, fluorescence, HinP1I cleavage, uHTS; inhibition (reported as % activation of signal), % at 10 µM; 360,000 compounds, 0.83% hits; DNA (cytosine-5)-methyltransferase 1 (Homo sapiens), P26358
# Target sequence (P26358 504-1616 limits assumed): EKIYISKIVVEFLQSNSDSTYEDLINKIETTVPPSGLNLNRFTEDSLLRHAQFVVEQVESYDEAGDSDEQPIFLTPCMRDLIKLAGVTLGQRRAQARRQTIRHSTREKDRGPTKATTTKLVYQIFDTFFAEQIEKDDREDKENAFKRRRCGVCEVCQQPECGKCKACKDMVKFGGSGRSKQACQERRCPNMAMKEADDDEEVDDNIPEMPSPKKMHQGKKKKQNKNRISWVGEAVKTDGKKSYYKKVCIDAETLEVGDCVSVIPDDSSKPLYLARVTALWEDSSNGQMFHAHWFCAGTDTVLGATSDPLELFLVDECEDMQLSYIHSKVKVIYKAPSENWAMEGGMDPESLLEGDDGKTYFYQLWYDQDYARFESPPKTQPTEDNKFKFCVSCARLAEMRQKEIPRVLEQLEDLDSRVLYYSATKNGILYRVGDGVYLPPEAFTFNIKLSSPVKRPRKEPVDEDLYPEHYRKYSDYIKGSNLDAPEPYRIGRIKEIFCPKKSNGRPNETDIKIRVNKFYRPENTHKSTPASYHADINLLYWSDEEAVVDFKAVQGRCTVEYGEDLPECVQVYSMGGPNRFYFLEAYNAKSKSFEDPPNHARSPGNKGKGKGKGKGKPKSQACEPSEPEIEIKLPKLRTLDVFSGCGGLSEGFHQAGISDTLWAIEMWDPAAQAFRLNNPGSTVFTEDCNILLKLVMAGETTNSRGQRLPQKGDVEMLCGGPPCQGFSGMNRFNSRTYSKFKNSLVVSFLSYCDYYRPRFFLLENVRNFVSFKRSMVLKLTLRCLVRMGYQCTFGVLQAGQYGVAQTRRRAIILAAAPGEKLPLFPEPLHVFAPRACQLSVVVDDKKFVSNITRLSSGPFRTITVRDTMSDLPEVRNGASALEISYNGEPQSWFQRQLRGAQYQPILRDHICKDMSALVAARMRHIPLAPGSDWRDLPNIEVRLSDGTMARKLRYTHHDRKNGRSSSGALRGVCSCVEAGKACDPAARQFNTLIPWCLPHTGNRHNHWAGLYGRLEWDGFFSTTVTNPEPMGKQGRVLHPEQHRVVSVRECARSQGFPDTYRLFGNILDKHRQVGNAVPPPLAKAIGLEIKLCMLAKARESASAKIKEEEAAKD
# STEP inh: STEP phosphatase inhibitors, primary screen, biochemical, fluorescence intensity, uHTS; 360,000 compounds, 0.25% hits; inhibition, % at 20 µM; AID 588621, 2011; Tyrosine-protein phosphatase non-receptor type 5 (Homo sapiens), P54829; recombinant STEP, OMFP fluorogenic substrate;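 active = inhibition at 20 µM, scaled per plate between control wells, above about 37%, limit read from the data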;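 note: 0% = DMSO with enzyme and substrate and 100% = substrate only without enzyme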
#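 System: STEP (striatal-enriched tyrosine phosphatase) enzyme, cell-free; medium: Bis-Tris pH 6.0 buffer with DTT, detergent; dosing: 20 µM, 1% DMSO; times: reaction 20 min, ambient temperature; detection: fluorescence, 480/540 nm; read-out basis: normalized % inhibition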
# Scp-1 conf: Scp-1 phosphatase inhibitors, retest, confirmation, biochemical, colorimetric, single concentration; shares compounds with Scp1 inh; recombinant SCP-1 catalytic domain, phosphate release, malachite green absorbance; inhibition, % at 20 µM; 2,500 compounds, 61% hits;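 active = inhibition of at least 30% at 20 µM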;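 note: plate controls were DMSO with enzyme for no effect and buffer wells lacking enzyme for full effect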
# Scp-1 MG ctr: colorimetric readout interference by compounds, confirmation, artefact control for Scp-1 inhibitor project, biochemical, single concentration. apparent inhibition (interference), % at 20 µM. 2,500 tested, under 10 active. shares compounds with Scp1 inh. Colorimetric interference counterscreen, malachite green absorbance 630 nm;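 active = inhibition of at least 30% at 20 µM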;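 note: compounds added after enzyme reaction finished so only phosphate colour detection is probed; plate controls were DMSO wells with completed Scp-1 reaction for no effect and substrate wells lacking enzyme for full effect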
# Scp-1 Tm shift: Scp-1 binding by thermal shift, confirmation, orthogonal assay for Scp-1 inhibitor project, biophysical, differential scanning fluorimetry; thermal shift relative to vanadate control, % at 40 µM; AID 540329, 2011; 1,500 compounds, 25% hits; shares compounds with Scp1 inh; Recombinant SCP1, Sypro Orange thermal shift Tm;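 active = substances whose mean melting-temperature shift, as a percentage of the reference inhibitor's shift, reaches about 5.3%, limit read from the data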;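 note: 0% = Tm of DMSO wells and 100% = Tm with sodium orthovanadate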
# DNMT1 interf DR: spectral interference with molecular beacon fluorescence, dose response, artefact control for DNMT1 inhibitor project, biochemical, fluorescent molecular beacon. 200 tested, under 10 active. IC50, µM. AID 602382, 2012. shares compounds with DNMT1 inh. spectral interference counter-screen; call rule not given here
# DNMT1 confirm: DNMT1 methyltransferase inhibitor retest, confirmation, biochemical, molecular beacon, fluorescence, single concentration; AID 602385, 2012; 2,300 compounds, 8% hits; DNMT1 molecular beacon HinP1I cleavage; inhibition, % at 10 µM; shares compounds with DNMT1 inh;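 active = average inhibition of at least 30% in the single-concentration confirmation test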
# Beacon interf: shows spectral interference in the DNMT1 beacon assay. AID 602387. shares compounds with DNMT1 inh. 2,300 compounds, 1% hits. DNMT1 molecular beacon spectral interference counterscreen, fluorescence 485/520. activation (fluorescence interference), % at 10 µM;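 active = activation of at least 30% at 10 µM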;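 note: DNMT1 catalytic domain with a HinP1I cleavage step and a FAM/dabcyl DNA beacon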
# STEP inh conf: STEP phosphatase inhibitor hit confirmation, biochemical, fluorescence intensity, single concentration | shares compounds with STEP inh | recombinant STEP, OMFP fluorogenic substrate | inhibition, % at 20 µM | 520 compounds, 32% hits | AID 623866, 2012; call rule not given here;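 note: 0% = enzyme with substrate plus DMSO and 100% = substrate without enzyme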
# CSN5 deneddyl: Csn5 deneddylation inhibitors, confirmation, biochemical, fluorescence polarization, single concentration, SCF-Nedd8OG substrate; shares compounds with CSN inh; Csn5 deneddylation of SCF-Nedd8OG, 90 min; inhibition, % at 16.6 µM; 540 compounds, 62% hits; AID 720654, 2013;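 note: 0% = DMSO with enzyme and 100% = no enzyme wells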
# MMP-2 counter: MMP-2 protease inhibition counter-screen, confirmation, counter-screen for CSN deneddylation inhibitor project, biochemical, fluorescence, single concentration. recombinant MMP-2, FRET substrate fluorescence, 60 min. 540 compounds, 33% hits. inhibition, % at 16.6 µM. AID 720655, 2013. shares compounds with CSN inh;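 active = corrected plate-normalized z-score of 5 or more, or -5 or less, or inhibition of 15% or more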;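 note: plate controls were DMSO wells with enzyme for no effect and buffer wells lacking MMP-2 for full effect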
# Thrombin counter: counter-screen for CSN deneddylation inhibitors: bovine thrombin inhibition | inhibition, % at 16.6 µM | 540 compounds, 49% hits | bovine thrombin cleavage of Ub4-pepOG, fluorescence polarization | AID 720656 | shares compounds with CSN inh;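 active = inhibition at or above a set limit, with a fluorescence interference ratio between 0.5 and a set maximum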
# * marks the source's active call; other numbers are inactive results; / = no result given. An excerpt weighted towards active compounds, which were near 1.9% of everything screened. Cut-off read from the data, not from the text of the source, unless noted: active = inhibition above about 50%; inactive = the rest.
SMILES,CSN inh,LMPTP block,SUMO1-SIM PPI,Scp1 inh,DNMT1 inh,STEP inh,Scp-1 conf,Scp-1 MG ctr,Scp-1 Tm shift,CSN5 deneddyl,MMP-2 counter,Thrombin counter,others
Cn1cnnc1SCC(=O)Nc1ccccc1,-5,-2,2,-6,0,0,/,/,/,/,/,/,
COc1ccccc1C(=O)CSc1n[nH]c(N)n1,3,0,1,5,-3,0,/,/,/,/,/,/,
C=CCOc1ccc(Br)cc1/C=C1/SC(=Nc2ccc(C(=O)O)cc2)NC1=O,36*,81*,11,86*,14,65*,75*,-13,5,97*,7,4,
Cc1ccccc1CNC(=O)C1CCC(=O)N(Cc2cccc(F)c2)C1 (stereo not drawn),3,-1,4,1,2,1,-13,-13,/,/,/,/,
COc1ccccc1-n1cnc2c(c1=O)c1nc3ccccc3nc1n2-c1ccc(C)cc1,47*,5,-4,87*,-6,2,34*,-12,-12,99*,5,3,
O=C(N/N=C/C=C/c1ccc([N+](=O)[O-])cc1)c1cccs1,56*,87*,-4,101*,97*,96*,91*,-6,6.4*,/,59*,30*,DNMT1 confirm=11;Beacon interf=1;STEP inh conf=-5
CCn1nnc(NC(=O)c2ccco2)n1,0,-2,-1,-8,0,3,/,/,/,/,/,/,
Cc1ccc(NCC(=O)Nc2cccc(S(=O)(=O)N(C)C)c2)cc1S(=O)(=O)N1CCCCCC1,12,2,1,-4,-4,0,/,/,/,/,/,/,
Cc1ccc(CNC(=O)c2cc3c(=O)n4ccccc4nc3n(Cc3ccco3)c2=N)cc1,14,15,-7,10,21,5,/,/,/,/,/,/,
Brc1ccc(-c2nnc(-c3ccc4c(c3)OCO4)o2)o1,-3,19,-1,25,10,1,/,/,/,/,/,/,
CN(/N=C/c1ccc(C(C)(C)C)cc1)C1=NCCN1,-4,-1,3,-2,2,2,/,/,/,/,/,/,
O=Cc1cn(-c2ccccc2)nc1-c1cc2cc(O)ccc2oc1=O,84*,55*,44*,64*,3,60*,53*,-10,4,-19,5,15,STEP inh conf=79*
COc1ccccc1N(CC(=O)NCc1ccco1)S(=O)(=O)c1ccc(C)cc1,44*,9,22,87*,93*,61*,73*,-5,4,62*,28*,6,DNMT1 confirm=5;Beacon interf=0
COc1ccccc1N1C(=N)S/C(=C\c2ccc(-c3ccccc3C(=O)O)o2)C1=O,35*,5,25,62*,73*,9,49*,-10,8.3*,60*,8,31*,DNMT1 confirm=5;Beacon interf=3
CCCCCC(=O)N1CC2(CC(c3cccc(NC(=O)[C@@H]4CCC(=O)N4)c3)=NO2)C[C@@H]1C(N)=O (stereo partly drawn),-2,-1,0,0,6,-2,/,/,/,/,/,/,
COC(=O)c1c(NC(=O)COC(=O)c2ccc(NC(=O)CC#N)cc2)sc2c1CCCCC2,57*,74*,71*,76*,103*,10,71*,-10,14*,42,7,13,DNMT1 interf DR=>99;DNMT1 confirm=27;Beacon interf=-3
CS(=O)(=O)C1=NSC2=NC(=O)/C(=C\c3cccn3-c3ccc(Cl)cc3)C(=N)N21,100*,20,4,83*,2,95*,79*,-20,-36,-75,26*,50*,
CCN1C(=O)C(=O)N(CC(=O)N(C)CC(=O)Nc2ccccc2Cl)C1=O,0,-1,-2,-1,0,-1,-5,-11,/,/,/,/,
Cc1c(C)c(C)c(S(=O)(=O)Nc2ccc3[nH]c(=O)[nH]c3c2)c(C)c1C,1,0,2,3,-4,-4,/,/,/,/,/,/,
